Experimental findings from PMC9526468 (Thyroid, 2022) are described below.

What all share (experiment): radiolabelled iodothyronine uptake inhibition in transfected COS1 cells
Format in all cases: cell-based

For experiment [1], the target named is LAT1 (hSLC7A5, cotransfected with hSLC3A2) (Homo sapiens, UniProt Q01650). A digest of the protocol: (§1)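 COS1 cells cotransfected with 100 ng transporter vector, 100 ng hSLC3A2 (4F2 heavy chain), and 50 ng hCRYM to limit efflux; empty vector served as control. At 48 h post-transfection, cells were washed in BSA-free DPBS+Ca²⁺/Mg²⁺/0.1% glucose. They were then incubated at 37°C with 1 nM 3,3′-T2 plus [¹²⁵I]-3,3′-T2 (5 × 10⁴ cpm) and increasing inhibitor concentrations or vehicle. Finally, cells were rinsed, lysed in 0.1 N NaOH, and gamma-counted.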

In experiment [2] the target is T1, LAT2 (hSLC7A8, cotransfected with hSLC3A2) (Homo sapiens, UniProt Q9UHI5).
T1 sequence (Q9UHI5 1-535): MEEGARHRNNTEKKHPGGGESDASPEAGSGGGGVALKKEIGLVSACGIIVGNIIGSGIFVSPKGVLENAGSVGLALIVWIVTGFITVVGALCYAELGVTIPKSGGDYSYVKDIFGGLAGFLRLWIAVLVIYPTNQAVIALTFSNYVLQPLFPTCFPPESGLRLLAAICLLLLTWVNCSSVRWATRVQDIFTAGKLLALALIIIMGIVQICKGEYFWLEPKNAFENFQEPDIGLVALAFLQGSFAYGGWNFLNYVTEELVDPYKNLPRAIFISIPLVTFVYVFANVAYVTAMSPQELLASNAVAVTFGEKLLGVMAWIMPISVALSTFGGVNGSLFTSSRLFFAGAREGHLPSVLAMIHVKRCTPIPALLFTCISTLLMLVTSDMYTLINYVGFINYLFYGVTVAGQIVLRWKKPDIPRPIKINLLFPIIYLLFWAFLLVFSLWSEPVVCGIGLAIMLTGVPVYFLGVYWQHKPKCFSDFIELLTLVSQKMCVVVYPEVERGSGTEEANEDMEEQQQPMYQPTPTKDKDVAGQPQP
T1 sequence (P08195 2-529 partner): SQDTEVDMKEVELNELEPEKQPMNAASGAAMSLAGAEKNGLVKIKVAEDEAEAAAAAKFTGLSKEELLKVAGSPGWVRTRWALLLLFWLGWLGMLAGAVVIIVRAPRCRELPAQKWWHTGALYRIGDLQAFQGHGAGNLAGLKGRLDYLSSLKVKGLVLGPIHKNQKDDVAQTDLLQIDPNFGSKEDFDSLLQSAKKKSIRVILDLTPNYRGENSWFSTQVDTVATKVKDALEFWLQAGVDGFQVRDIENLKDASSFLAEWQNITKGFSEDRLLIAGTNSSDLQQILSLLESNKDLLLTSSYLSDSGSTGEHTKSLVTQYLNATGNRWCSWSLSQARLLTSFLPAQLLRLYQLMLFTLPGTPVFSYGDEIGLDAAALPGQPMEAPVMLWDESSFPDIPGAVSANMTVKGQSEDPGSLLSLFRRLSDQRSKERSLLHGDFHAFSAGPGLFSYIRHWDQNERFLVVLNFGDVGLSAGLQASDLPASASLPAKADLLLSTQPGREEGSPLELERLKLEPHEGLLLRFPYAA
A digest of the protocol:
as §1

A further experiment concerns the target T2, MCT10 (hMCT10) (Homo sapiens, UniProt Q8TF71).
T2 sequence (Q8TF71 1-515): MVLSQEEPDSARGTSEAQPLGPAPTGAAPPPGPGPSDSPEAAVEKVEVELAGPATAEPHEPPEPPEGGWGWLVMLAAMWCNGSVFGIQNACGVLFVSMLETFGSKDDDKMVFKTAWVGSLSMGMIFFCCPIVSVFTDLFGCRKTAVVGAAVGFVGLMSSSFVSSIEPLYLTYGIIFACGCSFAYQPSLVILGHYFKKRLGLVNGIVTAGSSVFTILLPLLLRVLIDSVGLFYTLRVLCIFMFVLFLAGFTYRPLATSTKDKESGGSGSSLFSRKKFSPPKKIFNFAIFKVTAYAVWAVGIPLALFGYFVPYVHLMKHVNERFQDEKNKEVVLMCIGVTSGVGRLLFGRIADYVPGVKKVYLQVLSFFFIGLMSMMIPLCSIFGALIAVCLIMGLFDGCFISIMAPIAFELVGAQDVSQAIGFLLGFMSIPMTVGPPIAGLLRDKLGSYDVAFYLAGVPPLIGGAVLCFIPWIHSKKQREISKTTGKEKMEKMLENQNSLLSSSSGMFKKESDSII

The target of experiment [3] is T3, OATP1A2 (Human (h) OATP1A2) (Homo sapiens, UniProt P46721).
T3 sequence (P46721 1-670): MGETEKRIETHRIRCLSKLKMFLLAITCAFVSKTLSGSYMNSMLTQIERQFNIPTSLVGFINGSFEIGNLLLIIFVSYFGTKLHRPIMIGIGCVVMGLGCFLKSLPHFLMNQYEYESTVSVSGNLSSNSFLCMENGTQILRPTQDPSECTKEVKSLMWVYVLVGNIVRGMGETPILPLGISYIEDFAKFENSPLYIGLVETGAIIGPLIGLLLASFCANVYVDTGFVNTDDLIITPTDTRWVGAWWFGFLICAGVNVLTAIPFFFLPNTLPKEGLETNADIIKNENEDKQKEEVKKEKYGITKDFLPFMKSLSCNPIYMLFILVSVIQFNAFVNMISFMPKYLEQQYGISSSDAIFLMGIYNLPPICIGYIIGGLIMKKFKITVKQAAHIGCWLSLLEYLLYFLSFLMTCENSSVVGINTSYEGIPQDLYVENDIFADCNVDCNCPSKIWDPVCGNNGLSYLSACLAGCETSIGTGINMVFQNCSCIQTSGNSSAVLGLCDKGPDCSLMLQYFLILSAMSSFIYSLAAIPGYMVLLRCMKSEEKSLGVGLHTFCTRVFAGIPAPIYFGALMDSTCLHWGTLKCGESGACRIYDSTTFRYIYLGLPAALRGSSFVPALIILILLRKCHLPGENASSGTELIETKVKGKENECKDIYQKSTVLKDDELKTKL

Another experiment deals with MCT8 (hMCT8) (Homo sapiens, UniProt P36021).

Each structure is given as a SMILES string.

Sequence of MCT8 (hMCT8) (P36021 2-539): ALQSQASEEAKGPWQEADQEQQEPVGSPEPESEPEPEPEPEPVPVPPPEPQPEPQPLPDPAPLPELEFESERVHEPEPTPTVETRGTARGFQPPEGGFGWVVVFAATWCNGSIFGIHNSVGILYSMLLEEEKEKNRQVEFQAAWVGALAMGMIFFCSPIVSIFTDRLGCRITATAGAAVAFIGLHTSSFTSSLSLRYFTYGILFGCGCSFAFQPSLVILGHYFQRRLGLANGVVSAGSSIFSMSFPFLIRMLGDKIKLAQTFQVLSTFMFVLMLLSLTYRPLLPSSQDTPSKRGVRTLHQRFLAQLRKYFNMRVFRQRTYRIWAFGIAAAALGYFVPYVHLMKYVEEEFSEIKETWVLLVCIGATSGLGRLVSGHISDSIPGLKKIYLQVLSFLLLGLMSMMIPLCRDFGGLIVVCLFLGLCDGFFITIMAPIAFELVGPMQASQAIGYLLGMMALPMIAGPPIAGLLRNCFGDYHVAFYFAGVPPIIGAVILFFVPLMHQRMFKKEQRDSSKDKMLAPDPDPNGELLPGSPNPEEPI
Sequence of LAT1 (hSLC7A5, cotransfected with hSLC3A2) (Q01650 whole entry, one chain of several): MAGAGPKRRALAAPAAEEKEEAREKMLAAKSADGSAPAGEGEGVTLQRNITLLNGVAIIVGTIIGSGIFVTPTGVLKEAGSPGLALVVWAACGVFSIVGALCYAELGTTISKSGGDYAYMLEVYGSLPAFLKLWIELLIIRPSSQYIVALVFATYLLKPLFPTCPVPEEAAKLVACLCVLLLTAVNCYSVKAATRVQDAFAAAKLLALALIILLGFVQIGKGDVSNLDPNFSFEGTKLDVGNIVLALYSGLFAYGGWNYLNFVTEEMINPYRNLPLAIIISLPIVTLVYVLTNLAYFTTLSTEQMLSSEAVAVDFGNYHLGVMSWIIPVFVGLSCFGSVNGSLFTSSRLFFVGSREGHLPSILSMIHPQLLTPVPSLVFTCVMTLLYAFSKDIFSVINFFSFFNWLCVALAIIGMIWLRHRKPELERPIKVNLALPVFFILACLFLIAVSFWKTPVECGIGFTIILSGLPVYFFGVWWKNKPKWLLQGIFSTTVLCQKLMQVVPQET

As for `NC1(C(=O)O)CC2CCC1C2` (stereo not shown) [BCH, 2-Amino-2-norbornanecarboxylic acid], the IC50 in experiment [1] was 146 µM; in experiment [2], ~100 µM.

For `N[C@@H](Cc1c[nH]c2ccccc12)C(=O)O` [L-tryptophan], on MCT10 (hMCT10), the IC50 was > 10000 µM.

The compound `C[C@@H]1O[C@@H](O[C@H]2[C@H](Oc3cc(O)c4c(c3)O[C@H](c3ccc(O)cc3)CC4=O)O[C@H](CO)[C@@H](O)[C@@H]2O)[C@H](O)[C@H](O)[C@H]1O` [Naringin] came in with an IC50 in experiment [3] of 23 µM.

`CO[C@H]1/C=C/O[C@@]2(C)Oc3c(C)c(O)c4c(O)c(c(/C=N/N5CCN(C)CC5)c(O)c4c3C2=O)NC(=O)/C(C)=C\C=C\[C@H](C)[C@H](O)[C@@H](C)[C@@H](O)[C@@H](C)[C@H](OC(C)=O)[C@@H]1C` [Rifampicin]: in experiment [3], 50 µM corresponded to half-maximal inhibition (IC50).

Take `COc1cc([C@@H]2Oc3c(O)cc([C@H]4Oc5cc(O)cc(O)c5C(=O)[C@@H]4O)cc3[C@H]2CO)ccc1O` [Silychristin]: the IC50 against MCT8 (hMCT8) was 0.12 µM; in experiment [3], > 10 µM.

Regarding `COc1ccc(CCN(C)CCCC(C#N)(c2ccc(OC)c(OC)c2)C(C)C)cc1OC` (stereo not shown) [Verapamil], the results for the IC50 (on MCT8 (hMCT8); against MCT10 (hMCT10); in experiment [3]) were ~100 µM, > 100 µM and 1.5 µM, respectively.

For orientation: IC50 means the concentration at which inhibition is half-maximal.
